Test results published in ChEMBL document CHEMBL1921780, “Novel 3-nitro-1H-1,2,4-triazole-based aliphatic and aromatic amines as anti-chagasic agents” (J Med Chem, 2011).

Columns and labels:
[1] = tested on: Trypanosoma brucei rhodesiense; assay: Antitrypanosomal activity against blood stream form of Trypanosoma brucei rhodesiense STIB 900 […] after 72 hrs by alamar blue assay; type: functional, organism-based; conditions: STIB 900, 72 h
[2] = tested on: L6; assay: Cytotoxicity against rat L6 cells after 72 hrs by alamar blue assay; type: cell-based; conditions: L6, 72 h
Method in brief: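 Run in 96-well plates with a compound dose series. T. cruzi was tested as amastigotes inside infected L6 rat skeletal myoblasts. Uninfected L6 cells were used for cytotoxicity. IC50 was obtained by linear regression from sigmoidal dose–inhibition curves.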

[3] = Selectivity index, ratio of IC50 for rat L6 cells to IC50 for Trypanosoma brucei rhodesiense STIB 900; type: toxicity, cell-based; conditions: L6 cells versus Trypanosoma brucei rhodesiense STIB 900, read-out: Ratio IC50
Method in brief: (§1)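 Selectivity index is the L6 myoblast IC50 divided by the IC50 for each parasite. L. donovani was tested as axenic amastigotes. Both IC50s came from 96-well dose-response screens fitted by linear regression of sigmoidal curves.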

[4] = Selectivity index, ratio of IC50 for rat L6 cells to IC50 for Trypanosoma cruzi Tulahuen C4; type: toxicity, cell-based; conditions: L6 cells versus Trypanosoma cruzi Tulahuen C4, read-out: Ratio IC50; method in brief: as §1
[5] = Selectivity index, ratio of IC50 for rat L6 cells to IC50 for Leishmania donovani MHOM-ET-67/L82; type: toxicity, cell-based; conditions: L6 cells versus Leishmania donovani MHOM-ET-67/L82, read-out: Ratio IC50; method in brief: as §1
[6] = tested on: Trypanosoma cruzi; assay: Ratio of benznidazole IC50 to compound IC50 for Trypanosoma cruzi Tulahuen C4 infected in rat L6 cells after 72 hrs by alamar blue assay; type: functional
[7] = Dissociation constant, pKa of the compound; type: physicochemical
[8] = tested on: Leishmania donovani; assay: Antileishmanial activity against Leishmania donovani MHOM-ET-67/L82 axenic amastigotes after 72 hrs by alamar blue assay; conditions: MHOM-ET-67/L82, 72 h
[9] = tested on: Trypanosoma cruzi; assay: Antitrypanosomal activity against amastigotes of Trypanosoma cruzi Tulahuen C4 infected in rat L6 cells after 72 hrs by alamar blue assay; conditions: Tulahuen C4, L6, 72 h
[10] = tested on: Trypanosoma brucei brucei; assay: Antitrypanosomal activity against blood-stream Trypanosoma brucei brucei after 3 days by alamar blue assay; type: functional, organism-based; conditions: 72 h
Method in brief: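 Bloodstream-form parasites seeded at 1 × 10^3 per ml in growth medium with a range of nitrotriazole or nifurtimox concentrations, no tetracycline. Incubated 3 days at 37 °C, then Alamar blue added for a further 16 h. IC50 taken from culture cell density.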

SMILES | IC50 [1] | pKa [7] | IC50 [9] | IC50 [10] | IC50 [2] | selectivity ratio [3] | selectivity ratio [4] | selectivity ratio [5] | Ratio IC50 [6] | IC50 [8]
Cl.O=[N+]([O-])c1ncn(CCCNc2c3ccccc3nc3ccccc23)n1 | 0.611 µM | 9.2 | 0.14 µM | – | 20.5 µM | 34 | 147 | 1 | 9.6 | 35.4 µM
O=[N+]([O-])c1nccn1CCNc1c2ccccc2nc2ccccc12 | 0.996 µM | – | 0.996 µM | – | 0.308 µM | – | – | – | – | 9.09 µM
O=[N+]([O-])c1nccn1CCCCNc1c2ccccc2nc2ccccc12 | 0.601 µM | – | 0.926 µM | – | 1.68 µM | 3 | 2 | – | – | 14.8 µM
O=[N+]([O-])c1nccn1CCCNc1ccnc2cc(Cl)ccc12 | 1.4 µM | – | 1.04 µM | – | 24.9 µM | 18 | 24 | – | – | 54.4 µM
Cc1nc(NCCCn2ccnc2[N+](=O)[O-])c2ccccc2n1 | 3.46 µM | – | 2.1 µM | – | 31.6 µM | 9 | 15 | – | – | 68.3 µM
O=[N+]([O-])c1nccn1CCCCNc1nc(-c2ccccc2)nc2ccccc12 | 2.76 µM | – | 3.63 µM | – | 32.5 µM | 12 | 9 | 5 | – | 6.17 µM
Cc1cc(NCCCn2ccnc2[N+](=O)[O-])nc(N)n1 | 10.3 µM | – | 7.08 µM | – | > 287 µM | > 28 | > 41 | – | – | > 95.7 µM
O=[N+]([O-])c1nccn1CCCCNc1nc(-c2ccccc2)nc(Cl)c1-c1ccccc1 | 15.5 µM | – | 9.67 µM | – | 11.7 µM | 1 | 1 | 1 | – | 12.4 µM
O=C1C(Cl)=C(NCCCn2ccnc2[N+](=O)[O-])C(=O)c2ccccc21 | 0.621 µM | – | 30.1 µM | – | 3.91 µM | 6 | – | 8 | – | 0.516 µM
O=C1C(Cl)=C(NCCCn2cnc([N+](=O)[O-])n2)C(=O)c2ccccc21 | 0.882 µM | – | 15.6 µM | – | 7.16 µM | 8 | – | 1 | – | 6.53 µM
O=[N+]([O-])c1nccn1CCCN(Cc1ccc2cc(Br)ccc2n1)Cc1ccc2cc(Br)ccc2n1 | 14.2 µM | – | 4.67 µM | – | 93.6 µM | 7 | 20 | 5 | – | 18.7 µM
Cl.O=[N+]([O-])c1ncn(CCCN(Cc2ccc3ccc(Cl)cc3n2)Cc2ccc3ccc(Cl)cc3n2)n1 | 0.917 µM | 6.87 | 0.358 µM | – | 71.6 µM | 78 | 200 | 7 | 3.8 | 9.58 µM
Cl.O=[N+]([O-])c1ncn(CCCN(Cc2ccc3cc(Br)ccc3n2)Cc2ccc3cc(Br)ccc3n2)n1 | 0.463 µM | 6.87 | 0.32 µM | – | 46 µM | 99 | 144 | 5 | 4.2 | 9.33 µM
Nc1nc(N)nc(Nc2ccc([As]3SCC(CO)S3)cc2)n1 (centres undefined) [MELARSOPROL] | 0.01 µM | – | – | – | – | – | – | – | – | –

Continued, in another order:

IC50 [1] | pKa [7] | IC50 [9] | IC50 [10] | SMILES | IC50 [2] | selectivity ratio [3] | selectivity ratio [4] | selectivity ratio [5] | Ratio IC50 [6] | IC50 [8]
0.134 µM | 8.84 | 0.151 µM | – | COc1ccc2nc3cc(Cl)ccc3c(NCCCCn3cnc([N+](=O)[O-])n3)c2c1 | 9.94 µM | 74 | 66 | 1 | – | 10.2 µM
1.87 µM | – | 3.51 µM | – | O=[N+]([O-])c1nccn1CCCCNc1ccnc2cc(Cl)ccc12 | 66.8 µM | 36 | 19 | 2 | – | 39.1 µM
15.2 µM | – | 4.28 µM | – | Cc1nc(C(F)(F)F)nc(NCCCn2ccnc2[N+](=O)[O-])c1C | > 236 µM | > 16 | > 55 | > 12 | – | 20.1 µM
11.8 µM | – | 41.8 µM | – | Cc1cc(NCCCCn2ccnc2[N+](=O)[O-])nc(N)n1 | > 275 µM | > 23 | > 7 | > 3 | – | 98.1 µM
2.26 µM | – | 0.968 µM | – | COc1cc2nc(Cl)nc(NCCCCn3ccnc3[N+](=O)[O-])c2cc1OC | 16.5 µM | 7 | 17 | 5 | – | 3.63 µM
0.117 µM | 7.53 | 0.305 µM | – | Cl.O=[N+]([O-])c1ncn(CCCCNc2ccnc3cc(C(F)(F)F)ccc23)n1 | 114 µM | 973 | 373 | 1 | 4.4 | 137 µM
21.8 µM | – | 92.1 µM | – | Clc1ccc2c(NCCCCn3cncn3)ccnc2c1 | > 298 µM | > 14 | > 3 | – | – | > 298 µM
0.562 µM | 5.06 | 1.74 µM | – | Cl.O=[N+]([O-])c1ncn(CCCCNc2nc(-c3ccccc3)nc3ccccc23)n1 | 77 µM | 137 | 44 | 9 | 0.8 | 8.69 µM
2.19 µM | – | 33.7 µM | – | Cc1cc(NCCCn2cnc([N+](=O)[O-])n2)nc(N)n1 | > 286 µM | > 131 | > 8 | – | – | > 95.4 µM
2.22 µM | 6.81 | 1.03 µM | > 10 µM | Cl.O=[N+]([O-])c1ncn(CCCNc2ccnc3cccnc23)n1 | 133 µM | 60 | 129 | 1 | 1.3 | 182 µM
0.435 µM | 6.81 | 0.46 µM | – | Cl.O=[N+]([O-])c1ncn(CCCCNc2ccnc3cccnc23)n1 | 95.8 µM | 220 | 208 | – | 2.9 | > 276 µM
13.8 µM | – | 24.5 µM | – | O=[N+]([O-])c1nccn1CCCNCc1cc(C(F)(F)F)cc(C(F)(F)F)c1 | 140 µM | 10 | 6 | < 2 | – | > 69.4 µM
23 µM | – | 3.77 µM | – | O=[N+]([O-])c1nccn1CCCN(Cc1ccc(C(F)(F)F)cc1)Cc1ccc(C(F)(F)F)cc1 | > 172 µM | > 7 | > 46 | > 27 | – | 6.49 µM
21.6 µM | – | 8.02 µM | – | O=[N+]([O-])c1nccn1CCCN(Cc1cccc(C(F)(F)F)c1)Cc1cccc(C(F)(F)F)c1 | 79.6 µM | 4 | 10 | 19 | – | 4.27 µM
8.17 µM | – | 1.96 µM | – | O=[N+]([O-])c1ncn(CCCN(Cc2cc(C(F)(F)F)cc(C(F)(F)F)c2)Cc2cc(C(F)(F)F)cc(C(F)(F)F)c2)n1 | 78.8 µM | 10 | 40 | 16 | – | 4.87 µM
32.3 µM | – | 123 µM | – | FC(F)(F)c1cc(CNCCCCn2cncn2)cc(C(F)(F)F)c1 | > 224 µM | > 7 | > 2 | > 1 | – | 172 µM
8.56 µM | – | 6.05 µM | – | O=[N+]([O-])c1nccn1CCCNCc1ccc2cc(Br)ccc2n1 | 137 µM | 16 | 23 | 2 | – | 80.3 µM
1.05 µM | 8.76 | 0.311 µM | – | Cl.O=[N+]([O-])c1ncn(CCCNCc2ccc3ccc(Cl)cc3n2)n1 | 143 µM | 136 | 460 | 2 | 4.3 | 63.8 µM
3.61 µM | 9.65 | 0.32 µM | – | Cl.O=[N+]([O-])c1ncn(CCCNCc2ccc(C(F)(F)F)cc2)n1 | 122 µM | 34 | 383 | 1 | 4.2 | 159 µM
15.3 µM | – | 20.7 µM | – | O=[N+]([O-])c1nccn1CCCN1CCN(Cc2ccc(C(F)(F)F)cc2)CC1 | > 191 µM | > 13 | > 9 | – | – | > 191 µM
